Assay results taken from ChEMBL document CHEMBL1123068, “2-Fluoroformycin and 2-aminoformycin. Synthesis and biological activity” (J Med Chem, 1985).

Test system: L1210
Assay: Cytotoxic concentration required to reduce rate of L1210 cell proliferation after 48 hr
Assay type: functional, cell-based
Conditions: Mus musculus, L1210, 48 h
In short: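 L1210 cells grown rapidly in suspension culture were exposed to a range of inhibitor concentrations, some tests with the adenosine deaminase inhibitor pentostatin added. The drop in proliferation rate versus untreated controls was found by cell counts at 24 and 48 h after addition, and IC50 was taken from this.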

First: Nc1nc(N)c2[nH]nc([C@@H]3O[C@H](CO)[C@@H](O)[C@H]3O)c2n1.OC[C@H]1O[C@@H](n2cnc3c2NC=NC[C@H]3O)C[C@@H]1O
Second: Nc1nc(F)nc2c([C@@H]3O[C@H](CO)[C@@H](O)[C@H]3O)n[nH]c12.OC[C@H]1O[C@@H](n2cnc3c2NC=NC[C@H]3O)C[C@@H]1O
The IC50 of the first is 4.4-fold lower: 5 µM for the first, 22 µM for the second.

First: Nc1nc(F)nc2c([C@@H]3O[C@H](CO)[C@@H](O)[C@H]3O)n[nH]c12
Second: Nc1nc(N)c2[nH]nc([C@@H]3O[C@H](CO)[C@@H](O)[C@H]3O)c2n1
The IC50 of the first is 2.6-fold lower: 12 µM for the first, 31 µM for the second. The first is the more potent here.

Compared with `Nc1ncnc2c([C@@H]3O[C@H](CO)[C@@H](O)[C@H]3O)[nH]nc12` [FORMYCIN], `Nc1ncnc2c([C@@H]3O[C@H](CO)[C@@H](O)[C@H]3O)n[nH]c12.OC[C@H]1O[C@@H](n2cnc3c2NC=NC[C@H]3O)C[C@@H]1O` is 5-fold lower in IC50: 1 µM for the first, 0.2 µM for the second.
